The text below walks through data of PubChem BioAssay AID651740 (Broad Institute, 2012).

In all, about 5,600 compounds went through this assay and about 1,200 (21%) were called active. Roughly 3% stayed inconclusive and do not appear here. Not all results are given here. Values without a mark were called inactive.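 The calls were made as follows: active = mean inhibition above about 95%, with at least 55% of replicates also reaching it (limit read from the data); inconclusive = meets just one of the two conditions; inactive = meets neither condition.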

As usually defined, the inhibition is the drop in the measured response relative to a control, in per cent.

The test can be described thus: Trypanosoma cruzi growth blockers in host fibroblasts – NIH3T3 host cells, beta-gal parasites, cherry-pick, set 2, confirmation (AID 651740).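 Also: plate controls were neutral control median for no effect and positive control median for full effect.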 As to conditions: T. cruzi beta-gal in NIH3T3, GalScreen luminescence, 90 h; at 2.09 µM; stronger effect = higher value. The gist of the method: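 assay system = beta-gal T. cruzi in mouse NIH/3T3 fibroblasts | amount = 5,000 fibroblasts/well | medium = 2% FBS DMEM with PSG | reagent = T. cruzi trypomastigotes, 5000 per well | compound dosing = single point, 100 nL in DMSO | incubation = ≥90 h infection with compound, 60 min read delay | technique = GalScreen lysis and luminescent beta-gal signal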
For the compound `C[C@@H]1CCCCO[C@@H](CN(C)Cc2ccc(C(F)(F)F)cc2)[C@@H](C)CN([C@H](C)CO)C(=O)c2cc(NC(=O)Nc3ccccc3)ccc2O1`, the inhibition is 64.3%.

Regarding `C[C@H](CO)N1C[C@H](C)[C@@H](CN(C)Cc2ccc(C(F)(F)F)cc2)OCCCC[C@H](C)Oc2ccc(NC(=O)C3CCCCC3)cc2C1=O`, the inhibition is 106% (active).

As to `C[C@@H]1CN([C@@H](C)CO)C(=O)c2cc(NC(=O)Nc3ccc4c(c3)OCO4)ccc2O[C@@H]1CN(C)Cc1ccc(Oc2ccccc2)cc1`, the inhibition was -1.56%.

As to `CCC(=O)N1CC[C@@H]2[C@@H](CO)N(C)c3ccc(-c4ccc(F)cc4)cc3[C@@H]21`, the inhibition is 79.1%.

`C[C@H](CO)N1C[C@H](C)[C@H](CN(C)S(=O)(=O)c2ccccc2)Oc2ncc(-c3cccc(C(F)(F)F)c3)cc2C1=O`: the inhibition was 47.5%.

In the case of `CCCN(C)C[C@@H]1Oc2cc(C#Cc3ccc(F)cc3)ccc2S(=O)(=O)N([C@H](C)CO)C[C@H]1C`, the inhibition was 68.9%.

Take `O=C(c1ccncc1)N1CCCCN2[C@H](CO)[C@H](c3ccc(-c4ccccc4)cc3)[C@H]2C1`: the inhibition was 68.8%.

Regarding `C[C@H](CO)N1C[C@H](C)[C@H](CN(C)C(=O)Nc2cccc3ccccc23)Oc2ncc(C#Cc3ccccc3)cc2C1=O`, the inhibition is 59.1%.

As to `C[C@@H]1CCCCO[C@@H](CN(C)Cc2ccccc2)[C@H](C)CN([C@H](C)CO)C(=O)c2cc(NC(=O)Nc3cccc4ccccc34)ccc2O1`, the inhibition is 110% (active).

In the case of `Cc1ccc(S(=O)(=O)N(C)C[C@H]2OCCCC[C@H](C)Oc3ccc(NC(=O)Cc4ccccc4)cc3C(=O)N([C@@H](C)CO)C[C@@H]2C)cc1`, the inhibition is 95%.

As for `C[C@@H]1CCCCO[C@H](CN(C)S(=O)(=O)c2cccs2)[C@H](C)CN([C@H](C)CO)C(=O)c2cc(NS(=O)(=O)c3ccc(F)cc3)ccc2O1`, the inhibition was 62.8%.

For `O=C(C[C@@H]1C[C@H]2c3cc(NC(=O)C4CCC4)ccc3O[C@H]2[C@@H](CO)O1)NCc1ccc2c(c1)OCO2`, the inhibition was -16.2%.

On to `Cc1ccccc1-c1ccc([C@H]2[C@H]3CN(S(=O)(=O)c4ccc(F)cc4)CCCCN3[C@H]2CO)cc1`, for which the inhibition is 93.8%.

With `C[C@H]1CN([C@@H](C)CO)S(=O)(=O)c2ccc(C#CCN(C)C)cc2O[C@@H]1CN(C)Cc1ccc(F)cc1`, the inhibition is 93.3%.

On to `CC(C)CC#Cc1ccc2c(c1)O[C@H](CN(C)Cc1ccccc1F)[C@@H](C)CN([C@@H](C)CO)S2(=O)=O`, for which the inhibition is 113% (active).

Take `CCC(=O)N1CC[C@@H]2[C@@H](CO)N(C)c3ccc(-c4cccc(OC)c4)cc3[C@@H]21`: the inhibition is 91.1%.

As to `C[C@H](CO)N1C[C@H](C)[C@H](CN(C)Cc2ccc(C(F)(F)F)cc2)OCCCC[C@H](C)Oc2ccc(NS(=O)(=O)c3ccc(Cl)cc3)cc2C1=O`, the inhibition is 104% (active).

As for `C[C@@H]1CN([C@H](C)CO)S(=O)(=O)c2ccc(-c3cccc(C#N)c3)cc2O[C@@H]1CN(C)C(=O)Nc1ccccc1F`, the inhibition was 85.2%.

For the compound `COc1cccc(S(=O)(=O)N2CCCCN3[C@H](CO)[C@H](c4ccc(C#CC5CC5)cc4)[C@H]3C2)c1`, the inhibition was 102% (active).

As to `CN(C)CC#Cc1ccc([C@H]2[C@H]3CN(S(=O)(=O)c4ccccc4F)CCCCN3[C@H]2CO)cc1`, the inhibition was 8.03%.

Turning to `C[C@H](CO)N1C[C@H](C)[C@H](CN(C)C(=O)C2CCCCC2)Oc2ncc(C#Cc3cccc(F)c3)cc2C1=O`, the inhibition was 44.3%.

As for `C[C@@H]1CN([C@@H](C)CO)S(=O)(=O)c2ccc(-c3cccc(F)c3)cc2O[C@@H]1CN(C)S(=O)(=O)c1ccccc1`, the inhibition was 94.1%.

Consider `COCCNC[C@@H]1[C@H](c2ccccc2)[C@H](CO)N1c1nc(C)c(C)s1`, for which the inhibition is 5.12%.

Take `C[C@@H]1CN([C@@H](C)CO)S(=O)(=O)c2ccc(C#CCN(C)C)cc2O[C@H]1CN(C)C(=O)C1CC1`: the inhibition is 98.9% (active).

`C[C@@H]1CN([C@@H](C)CO)S(=O)(=O)c2ccc(C#Cc3ccccc3)cc2O[C@@H]1CN(C)C(=O)Nc1ccccc1`: the inhibition was 99.8% (active).

Turning to `COc1ccc(S(=O)(=O)Nc2ccc3c(c2)C(=O)N([C@H](C)CO)C[C@H](C)[C@H](CN(C)Cc2ccc(C(F)(F)F)cc2)O3)cc1`, the inhibition is 85.4%.

`N#Cc1cccc(-c2ccc([C@H]3[C@H](CO)N4CCCCN(C(=O)Nc5cccc(F)c5)C[C@@H]34)cc2)c1`: the inhibition is 87.9%.

With `COc1ccc(C#Cc2cnc3c(c2)C(=O)N([C@@H](C)CO)C[C@H](C)[C@@H](CN(C)C(C)=O)O3)cc1`, the inhibition was -5.22%.

For `CCC(=O)N1CCCCN2[C@H](C1)[C@@H](c1ccc(-c3ccc(F)cc3)cc1)[C@@H]2CO`, the inhibition was -6.94%.

Turning to `CC(C)NC(=O)Nc1ccc2c(c1)C(=O)N([C@H](C)CO)C[C@H](C)[C@H](CN(C)C(=O)Nc1ccc(C(F)(F)F)cc1)OCCCC[C@@H](C)O2`, the inhibition was 94%.

`Cc1ccccc1-c1ccc([C@@H]2[C@H](CO)N3CCCCN(S(=O)(=O)c4ccc(F)cc4)C[C@@H]23)cc1`: the inhibition was 62.4%.

Take `CCCN(C)C[C@H]1Oc2cc(C#CC3CCCC3)ccc2S(=O)(=O)N([C@H](C)CO)C[C@@H]1C`: the inhibition was 68.9%.

On to `Cc1cc(C(=O)Nc2cccc3c2O[C@@H](CN(C)Cc2ccc(C(=O)Nc4ccccc4N)cc2)[C@H](C)CN([C@@H](C)CO)C3=O)n(C)n1`, for which the inhibition is 63.4%.

`C[C@@H]1CN([C@H](C)CO)C(=O)c2cccc(NC(=O)NC3CCCCC3)c2O[C@H]1CN(C)Cc1ccc(C(F)(F)F)cc1`: the inhibition is 106% (active).
